Measured values: ChEMBL document CHEMBL1140754, “Synthesis and insecticidal evaluation of novel N'-tert-butyl-N'-substitutedbenzoyl-N-5-chloro-6-chromanecarbohydrazide derivatives” (2008)
Converted amounts (≈) assume the structure as drawn.

System: Mythimna separata
Experiment: Larvicidal activity against Oriental armyworm
Type: functional
Procedure, shortened: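 Oriental armyworm (Mythimna separata) larvae dosed by foliar application. Each treatment run in triplicate. LC50 derived by Probit analysis. Reference insecticides were tested under the same conditions.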

SMILES	LC50
CC(C)(C)N(NC(=O)c1ccc2c(c1Cl)CCCO2)C(=O)c1ccc(Cl)cc1	4.06 µg/mL (≈ 9.64 µM)
CC(C)(C)N(NC(=O)c1ccc2c(c1Cl)CCCO2)C(=O)c1ccc(Cl)cc1Cl	4.11 µg/mL (≈ 9.02 µM)
CC(C)(C)N(NC(=O)c1ccc2c(c1Cl)CCCO2)C(=O)c1cc(Cl)cc(Cl)c1	4.11 µg/mL (≈ 9.02 µM)
CC(C)(C)N(NC(=O)c1ccc2c(c1Cl)CCCO2)C(=O)c1c(Cl)cc(Cl)cc1Cl	> 500 µg/mL
CC(C)(C)N(NC(=O)c1ccc2c(c1Cl)CCCO2)C(=O)c1c(Cl)cc(C(F)(F)F)cc1Cl	> 500 µg/mL
CC(C)(C)N(NC(=O)c1ccc2c(c1Cl)CCCO2)C(=O)c1ccccc1F	4.75 µg/mL (≈ 11.7 µM)
CC(C)(C)N(NC(=O)c1ccc2c(c1Cl)CCCO2)C(=O)c1ccccc1[N+](=O)[O-]	6.54 µg/mL (≈ 15.1 µM)
CC(C)(C)N(NC(=O)c1ccc2c(c1Cl)CCCO2)C(=O)c1ccc([N+](=O)[O-])cc1	29.7 µg/mL (≈ 68.8 µM)
CC(C)(C)N(NC(=O)c1ccc2c(c1Cl)CCCO2)C(=O)c1ccc(F)cc1F	5.69 µg/mL (≈ 13.5 µM)
CC(C)(C)N(NC(=O)c1ccc2c(c1Cl)CCCO2)C(=O)c1cccc(I)c1	30.2 µg/mL (≈ 58.9 µM)
COc1ccc(C(=O)N(NC(=O)c2ccc3c(c2Cl)CCCO3)C(C)(C)C)cc1	25.1 µg/mL (≈ 60.1 µM)
COc1ccc(C(=O)N(NC(=O)c2ccc3c(c2Cl)CCCO3)C(C)(C)C)cc1OC	19.8 µg/mL (≈ 44.2 µM)
COc1cc(C(=O)N(NC(=O)c2ccc3c(c2Cl)CCCO3)C(C)(C)C)cc(OC)c1OC	42.7 µg/mL (≈ 89.4 µM)
CCOc1ccc(C(=O)N(NC(=O)c2ccc3c(c2Cl)CCCO3)C(C)(C)C)cc1	215 µg/mL (≈ 500 µM)
CC(C)(C)N(NC(=O)c1ccc2c(c1Cl)CCCO2)C(=O)c1cccc(Cl)c1	5.98 µg/mL (≈ 14.2 µM)
Cc1cc(C)cc(C(=O)N(NC(=O)c2ccc3c(c2C)OCCO3)C(C)(C)C)c1	1.4 µg/mL (≈ 3.53 µM)
CC(C)(C)N(NC(=O)c1ccc2c(c1Cl)CCCO2)C(=O)c1ccccc1	5 µg/mL (≈ 12.9 µM)

SMILES	LC50
Cc1ccccc1C(=O)N(NC(=O)c1ccc2c(c1Cl)CCCO2)C(C)(C)C	31.3 µg/mL (≈ 78.1 µM)
Cc1cccc(C(=O)N(NC(=O)c2ccc3c(c2Cl)CCCO3)C(C)(C)C)c1	2.78 µg/mL (≈ 6.93 µM)
Cc1ccc(C(=O)N(NC(=O)c2ccc3c(c2Cl)CCCO3)C(C)(C)C)c(C)c1	6.14 µg/mL (≈ 14.8 µM)
COc1cccc(C(=O)N(NC(=O)c2ccc3c(c2Cl)CCCO3)C(C)(C)C)c1	11.4 µg/mL (≈ 27.3 µM)
CC(C)(C)N(NC(=O)c1ccc2c(c1Cl)CCCO2)C(=O)c1ccc([N+](=O)[O-])cc1Cl	8.47 µg/mL (≈ 18.2 µM)
Cc1cc(C)c(C(=O)N(NC(=O)c2ccc3c(c2Cl)CCCO3)C(C)(C)C)c(C)c1	> 500 µg/mL
COc1ccccc1C(=O)N(NC(=O)c1ccc2c(c1Cl)CCCO2)C(C)(C)C	10.1 µg/mL (≈ 24.2 µM)
CC(C)(C)N(NC(=O)c1ccc2c(c1Cl)CCCO2)C(=O)c1cccc([N+](=O)[O-])c1	399 µg/mL (≈ 924 µM)
Cc1cc(C)cc(C(=O)N(NC(=O)c2ccc3c(c2Cl)OCCO3)C(C)(C)C)c1	1.4 µg/mL (≈ 3.36 µM)
Cc1ccc(C(=O)N(NC(=O)c2ccc3c(c2Cl)CCCO3)C(C)(C)C)cc1	5.57 µg/mL (≈ 13.9 µM)
CC(C)(C)N(NC(=O)c1ccc2c(c1Cl)CCCO2)C(=O)c1ccc(I)cc1	43.5 µg/mL (≈ 84.9 µM)
CC(C)(C)N(NC(=O)c1ccc2c(c1Cl)CCCO2)C(=O)c1ccccc1Cl	10.8 µg/mL (≈ 25.5 µM)
CC(C)(C)N(NC(=O)c1ccc2c(c1Cl)CCCO2)C(=O)c1ccc(Cl)cc1[N+](=O)[O-]	2.73 µg/mL (≈ 5.85 µM)
Cc1cc(C)cc(C(=O)N(NC(=O)c2ccc3c(c2Cl)CCCO3)C(C)(C)C)c1 [N'-TERT-BUTYL-N'-(3,5-DIMETHYLBENZOYL)-N-5-CHLORO-6-CHROMANECARBOHYDRAZIDE]	2.25 µg/mL (≈ 5.42 µM)
CC(C)(C)N(NC(=O)c1ccccc1)C(=O)c1ccccc1 [RH-5849]	24.4 µg/mL (≈ 82.3 µM)
CCc1ccc(C(=O)NN(C(=O)c2cc(C)cc(C)c2)C(C)(C)C)cc1 [TEBUFENOZIDE]	1.59 µg/mL (≈ 4.51 µM)
